The list is not random: actives were taken first. Their share in the collection is about 8.7%.
PostGolgi ctrl – growth of the yeast control strain, post-Golgi counter-screen. efflux-deficient yeast background strain, growth absorbance A615, 16 h. inhibition, % at 10 µM. 98,000 compounds, 5% hits
Pyk2 oligo antag – Pyk2 (human) oligomerization antagonism. Q14289. Q293 cells, Pyk2 FERM NanoBiT luminescence; hits give low values. z-score (the deposit names both 25 µM and 10 µM). 99,000 compounds, 0.83% hits;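 active means Z-score of -3 or lower, scaled per plate to the spread of control and sample wells; inactive means z-score above -3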;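 further: negative z-score means lost luminescence so less FERM oligomerization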
Cav32 inh – human Cav3.2 channel inhibition, primary screen | O95180 | Cav3.2-expressing cells, Fluo-4 calcium fluorescence FDSS; hits give low values | B-score at 10 µM | 100,000 compounds, 4% hits;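 active means single-dose well whose peak fluorescence ratio is a statistical outlier from its plate by either plate-standardised score or position-corrected B-score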
Ecoli WT expand – blocks growth of wild type E. coli BW25113; OD600 absorbance; AID 710; growth inhibition, % at 100 µM; 98,000 compounds, 0.15% hits;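 active means growth inhibition above about 50% at one test dose, limit read from the data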;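 further: growth measured after 20 h incubation at 37 °C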
Ecoli tolC – E. coli tolC mutant growth inhibition; E. coli BW25113 tolC mutant growth, OD615; growth inhibition, % at 10 µM (by protocol); 65,000 compounds, 2.2% hits;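 active means growth inhibition at or above a cutoff equal to the mean over every tested compound plus 3 SD, cut at about 60% in these data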;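 further: growth measured after 20 h incubation at 37 °C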
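test system = E. coli BW25113 ΔtolC::kan bacteria | medium = LB with kanamycin 50 µg/mL | signal = OD at 615 nm | schedule = 37 °C, 20 h exposure | evaluation = % inhibition of E. coli growth | compound dosing = one dose of 10 µM final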
PostGolgi yeast – growth inhibition of a yeast mutant, post-Golgi transport screen | inhibition, % at 10 µM | post-Golgi transport phenotypic cell assay | 98,000 compounds, 0.9% hits | AID 739;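 further: yeast cells grown in 1536-well plates; yeast grown about 18 h at 30C before absorbance read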
The depositor's hits bear a star; . = not tested or not shown. Unless noted, no stated cut-off is given here; in the data, active means inhibition above about 30%; inactive means the rest.

SMILES	PostGolgi ctrl	Pyk2 oligo antag	Cav32 inh	Ecoli WT expand	Ecoli tolC	PostGolgi yeast
O=C1C(=O)N(CCCN2CCOCC2)C(c2ccccn2)/C1=C(\O)c1ccc2c(c1)OCCO2 (stereo not drawn)	.	.	.	.	-17	.
CCCOc1ccc(OCCNC2CCCC2)cc1	1	0.7	-0.25	-1	.	21
O=C(C1CCCO1)N1CCC(O)(c2ccccc2)CC1 (stereo not drawn)	14	0.32	0.036	-2	-15	-3
COc1ccc(C/C(O)=C(\C#N)c2nc3ccccc3s2)cc1	-3	-0.06	-3.1	-7	74*	-2
CSc1nsc(SC)c1C(=O)N1CCN(S(=O)(=O)c2ccc(C)cc2)C1C(C)C (stereo not drawn)	.	-1.3	-5.1*	.	.	.
CC1(C)NC(C)(C)C(O)(C(N)=O)C1=O (stereo not drawn)	-6	0.23	0.63	-1	-5	-3
CCC(C)[C@H](NC(=O)Nc1ccc(C(C)=O)cc1)C(=O)OC (stereo partly drawn)	-8	0.65	1.1	3	-9	6
Cc1cc(C)cc(CC(Cc2nc3ccccc3[nH]2)c2nc3ccccc3[nH]2)c1 (stereo not drawn)	10	-1.1	-6.7*	-6	.	-7
COc1ccc(-c2csc(N(CC3CCCO3)C(=O)c3ccc(C)cc3)n2)cc1 (stereo not drawn)	.	-0.83	-2	.	.	.
Cc1ccc2c(c1)[nH]c1c(=O)n(CCC3=CCCCC3)cnc12	-3	.	-0.028	-10	.	-6
Cc1cccc2cc(CN(Cc3ccccc3)C(=O)c3cccc(F)c3)c(Cl)nc12	21	-1.7	-2.7	-17	.	-4
O=C(CN1C(=O)CCSc2ccccc21)Nc1ccc(F)cc1	15	-0.04	0.46	1	-6	-5
Cc1cc(S(=O)(=O)NC2CCCC2)ccc1F	7	-0.62	1.2	1	-18	-9
N#C/C(=C/c1ccc(Sc2nc3ccccc3[nH]2)o1)c1ccccc1F	28	-2.6	-2.9	-10	.	41*
COCCCNc1ccnc2c(Cl)cccc12	-4	0.04	0.41	10	-12	31*
Cn1c(NCCO)nc2c(c1=O)C1(CCCCC1)Cc1ccccc1-2	50*	.	-1	-10	37	1
Cc1[nH]c2ccccc2c1C(O)CN1CCN(c2cccc(C(F)(F)F)c2)CC1 (stereo not drawn)	18	-0.07	-1.2	7	15	3
O=C(CSCC(=O)N1CCN(c2ccccc2)CC1)Nc1nc(-c2ccc(Cl)s2)cs1	16	.	-5.6*	-1	.	16
O=C(NCC1CCCCC1)c1ccco1	7	-0.58	0.29	6	0	1
CCOc1ccc(-c2nc(S(=O)(=O)c3ccccc3)c(NCc3cccnc3)o2)cc1	8	-3.3*	.	4	0	12
Cc1ccc(-c2nnn(CC(=O)N(c3ccccc3)C(C(=O)NCC3CCCO3)c3ccc(Cl)cc3)n2)cc1 (stereo not drawn)	19	-0.21	-4.6*	-7	.	2
CC1(O)N(Cc2ccccc2)C(=O)OC12CCCCC2 (stereo not drawn)	46*	0.04	-1.1	2	-2	-5
CCOC(=O)C1CCCN(c2nc3ccccc3nc2C(C#N)C(=O)NCc2ccccc2)C1 (stereo not drawn)	5	-0.53	-2.9	-16	1	-5
CC1Cc2nc(SCC(=O)c3ccccc3)n(Cc3ccccc3)c(=O)c2S1 (stereo not drawn)	23	.	-6.3*	-16	.	2
Cc1scc(C(=O)N/N=C/c2ccc(OCC(C)C)cc2)c1C	26	-0.82	-4.3*	-6	.	3
SMILES	PostGolgi ctrl	Pyk2 oligo antag	Cav32 inh	Ecoli WT expand	Ecoli tolC	PostGolgi yeast
Fc1cccc(-c2cc3nc4c(c(NCc5ccco5)n3n2)CCCC4)c1	49*	-1.2	-1.7	-6	.	3
Clc1cc(Br)ccc1OCCOCCN1CCOCC1	14	-0.35	0.67	6	8	53*
N#CC(C(=O)C12CC3CC(CC(C3)C1)C2)c1nc2ccccc2[nH]1 (stereo not drawn)	74*	-2.7	0.18	-16	48	-6
CSc1cccc(NS(=O)(=O)c2ccccc2)c1	2	-0.43	-1	10	11	0
COc1ccc(C2C3=C(CCCC3=O)Nc3nc(C(F)(F)F)nn32)c(OC)c1OC (stereo not drawn)	-4	-0.87	-1.1	1	3	-6
Cn1c(-c2ccc(C(C)(C)C)cc2)n[nH]c1=S	5	1.8	1.2	2	6	2
Cc1cc2n(n1)C(c1cn(-c3ccccc3)nc1C)Nc1ccccc1-2 (stereo not drawn)	14	0.91	-2.5	-1	-14	-3
CCn1cc(C(=O)NCCCN(C)C)c(=O)c2cc(F)c(N3CCN(C)CC3)cc21	20	1.1	-0.55	100*	23	4
c1ccc(Oc2ccc(-n3cnnn3)cc2)cc1	6	2.5	2.3	12	6	-4
Cc1ccccc1NC(=O)Cc1nc(CSc2nnc(C3CCCCC3)n2N)cs1	-1	0.86	-0.66	4	-11	-8
COc1ccc(-c2noc(CCC(=O)N(C)c3cccc(C)c3)n2)cc1	11	-0.71	-5.8*	-2	68*	-10
COC(=O)c1ccc(C2NC(=S)N(c3ccccc3)C(C)=C2C(=O)Nc2ccccc2OC)cc1 (stereo not drawn)	7	-0.56	-2.3	-5	.	1
CCCCC(CC)CNC(=O)C1CCCN(S(=O)(=O)c2cnc[nH]2)C1 (stereo not drawn)	7	.	-1.4	8	3	-1
Cc1csc(NC(=O)c2cccc(Cn3nc(C)c(Br)c3C)c2)n1	15	-1.6	-3.7*	-1	73*	8
C=C1CC2C(=O)N(Cc3cc(OC)ccc3OC)C(C(=O)OCC)(C(=O)OCC)C1N2C(=O)OC(C)(C)C (stereo not drawn)	.	.	-0.45	.	.	.
COC(CNC(=O)c1cccc2c1C(=O)N(Cc1cccnc1)C2)OC	-14	0.39	1.6	3	.	2
O=C(OCC(=O)N1CCN(C(=O)c2ccco2)CC1)c1cc(-c2ccccc2)nc2ccccc12	47*	-0.56	-0.12	-14	28	44*
CC(C)(C)c1cc(CCC(=O)N2CCNCC2)c(C(C)(C)C)cc1O	1	0.45	-2	-1	35	-2
C=C(C)Cn1c(-c2ccccc2)nc2ccccc21	14	0.08	-4.1*	8	14	-3
O=C(Nc1ccccc1O)c1ccccc1O	9	-0.89	-0.85	63*	-3	9
NC(=O)c1ccsc1NC(=O)C1CCCN1S(=O)(=O)c1ccc(Cl)cc1 (stereo not drawn)	36*	0.03	-2.2	7	18	-7
COc1cccc2sc(Nc3nnc(-c4ccc(F)cc4)o3)nc12	-1	.	-4.2	-14	.	3
CCc1ccc2[nH]c(=O)c(CN(Cc3ccc4c(c3)OCO4)Cc3nnnn3C3CCCC3)cc2c1	15	-0.08	-2.9	-9	49	-2
COc1ccc(Nc2nc(N3CCCCC3)c3ccccc3n2)cc1	86*	-0.91	-2.5	1	.	59*
